Data from BindingDB's records for doi:10.1021/jm00001a007 (Sandoz Pharma, 1995).
Where “and” joins values, the source holds several entries; their conditions need not be identical. Equal entries are not always repeated. Structures can show the parent of a compound that is named as a salt.

Experiments:
[1] = molecular target: 5-hydroxytryptamine 2A receptor; experiment: Binding affinity towards 5-hydroxytryptamine 2A receptor in rat cortex preparations using [3H]ketanserin
How it was run: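 5-HT2 sites: rat cortex for 2A ([3H]ketanserin), porcine choroid plexus for 2C ([3H]mesulergine). Nonspecific binding defined with 10 μM mianserin. Displacement-curve IC50 converted to KD via Cheng–Prusoff; expressed as pKD.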

[2] = molecular target: T1, Alpha-2A adrenergic receptor (Bos taurus, UniProt Q28838); experiment: Binding affinity towards Alpha-2 adrenergic receptor of calf brain cortex using [3H]clonidine
T1 sequence (Q28838 whole entry): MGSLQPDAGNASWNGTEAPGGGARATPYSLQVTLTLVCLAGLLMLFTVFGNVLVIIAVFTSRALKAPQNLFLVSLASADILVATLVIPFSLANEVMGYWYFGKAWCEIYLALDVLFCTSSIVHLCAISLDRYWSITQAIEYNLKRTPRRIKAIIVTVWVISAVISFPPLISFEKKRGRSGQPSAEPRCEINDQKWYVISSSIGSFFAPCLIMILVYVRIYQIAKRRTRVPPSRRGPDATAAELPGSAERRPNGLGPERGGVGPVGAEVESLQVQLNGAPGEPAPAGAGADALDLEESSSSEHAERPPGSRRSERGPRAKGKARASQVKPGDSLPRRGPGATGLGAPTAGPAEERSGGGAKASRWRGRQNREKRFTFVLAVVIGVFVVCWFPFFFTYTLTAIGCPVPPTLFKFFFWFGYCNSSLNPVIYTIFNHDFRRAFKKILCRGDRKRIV
How it was run: (§1)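 Membranes from fresh calf brain cortex. Nonspecific binding defined with 10 μM phentolamine for α1 ([3H]prazosin) and with 1 μM unlabeled clonidine for α2 ([3H]clonidine). IC50 converted to KD (Cheng–Prusoff), given as pKD.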

[3] = molecular target: T2, Alpha-1A adrenergic receptor (Bos taurus, UniProt P18130); experiment: Binding affinity towards Alpha-1 adrenergic receptor of calf brain cortex using [3H]prazosin; how it was run: as §1
T2 sequence (P18130 whole entry): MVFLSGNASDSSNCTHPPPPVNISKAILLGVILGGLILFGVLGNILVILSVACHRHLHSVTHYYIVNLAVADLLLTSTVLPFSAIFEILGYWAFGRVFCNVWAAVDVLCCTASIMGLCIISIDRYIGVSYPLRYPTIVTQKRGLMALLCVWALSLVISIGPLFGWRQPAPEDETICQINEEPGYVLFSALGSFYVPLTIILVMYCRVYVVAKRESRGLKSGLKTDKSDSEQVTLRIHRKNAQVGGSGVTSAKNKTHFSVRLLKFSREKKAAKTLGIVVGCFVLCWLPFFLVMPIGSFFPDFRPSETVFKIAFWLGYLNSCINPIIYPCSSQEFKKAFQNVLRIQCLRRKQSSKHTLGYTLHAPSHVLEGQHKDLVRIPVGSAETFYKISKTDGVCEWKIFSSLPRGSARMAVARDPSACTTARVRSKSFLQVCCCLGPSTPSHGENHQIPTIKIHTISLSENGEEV

[4] = molecular target: D(2) dopamine receptor (Bos taurus, UniProt P20288); experiment: Binding affinity towards Dopamine receptor D2 of calf striatal tissue using [3H]spiperone
How it was run: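 Calf striatal membranes, [3H]spiperone. Cinanserin (0.5 μM) masked 5-HT2A sites; nonspecific binding defined with haloperidol (5 μM). Displacement IC50 converted to KD (Cheng–Prusoff), reported as pKD.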

[5] = molecular target: D(1A) dopamine receptor (Bos taurus, UniProt Q95136); experiment: Binding affinity towards Dopamine receptor D1 of calf striatal tissue using [3H]SCH-23390
How it was run: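 Calf striatal membranes, [3H]SCH-23390. Nonspecific binding defined with 1 μM unlabeled SCH-23390. IC50 from displacement curves converted via Cheng–Prusoff to KD, expressed as pKD.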

Sequence of D(1A) dopamine receptor (Q95136 whole entry): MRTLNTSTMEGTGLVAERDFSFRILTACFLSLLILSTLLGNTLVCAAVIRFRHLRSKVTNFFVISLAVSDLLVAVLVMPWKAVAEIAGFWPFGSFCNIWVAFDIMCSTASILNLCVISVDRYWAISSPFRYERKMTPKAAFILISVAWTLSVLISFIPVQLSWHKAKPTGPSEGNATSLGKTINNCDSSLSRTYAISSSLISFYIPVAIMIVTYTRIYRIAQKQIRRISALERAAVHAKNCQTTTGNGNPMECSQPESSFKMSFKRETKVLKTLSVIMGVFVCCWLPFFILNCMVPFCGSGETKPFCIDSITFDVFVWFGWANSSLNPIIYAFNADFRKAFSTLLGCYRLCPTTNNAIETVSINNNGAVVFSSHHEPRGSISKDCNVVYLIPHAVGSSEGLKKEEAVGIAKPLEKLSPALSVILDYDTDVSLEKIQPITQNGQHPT
Sequence of D(2) dopamine receptor (P20288 whole entry): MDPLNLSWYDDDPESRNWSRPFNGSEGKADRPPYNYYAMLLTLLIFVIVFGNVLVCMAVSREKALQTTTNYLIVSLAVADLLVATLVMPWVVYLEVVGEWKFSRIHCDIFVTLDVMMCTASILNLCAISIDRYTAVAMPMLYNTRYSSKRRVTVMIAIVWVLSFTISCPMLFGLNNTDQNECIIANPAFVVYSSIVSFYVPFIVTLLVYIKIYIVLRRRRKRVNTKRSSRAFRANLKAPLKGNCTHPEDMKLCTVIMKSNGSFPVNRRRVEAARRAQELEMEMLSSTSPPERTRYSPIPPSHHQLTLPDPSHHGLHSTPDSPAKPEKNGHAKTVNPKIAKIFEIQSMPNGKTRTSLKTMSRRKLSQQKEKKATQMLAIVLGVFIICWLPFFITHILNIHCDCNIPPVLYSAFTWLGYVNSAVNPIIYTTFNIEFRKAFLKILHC

Compound: CN1CC[C@@H]2CN3CCc4cccc(c43)[C@@H]2C1 [SDZ SER 082 FUMARATE]
- Kd [1]: 631 nM
- Kd [2]: 999 nM and 1000 nM
- Kd [3]: 1000 nM and 999 nM
- Kd [4]: < 10 µM
- Kd [5]: < 10 µM
